Experimental findings from ChEMBL document CHEMBL1909630, “Azaxanthene based selective glucocorticoid receptor modulators: design, synthesis, and pharmacological evaluation of (S)-4-(5-(1-((1,3,4-thiadiazol-2-yl)amino)-2-methyl-1-oxopropan-2-yl)-5H-chromeno[2,3-b]pyridin-2-yl)-2-fluoro-N,N-dimethylbenzamide (BMS-776532) and its methylene homologue …” (J Med Chem, 2011) are described below.

The Ki is a dissociation constant, usually derived from enzyme kinetics or from competition with a known ligand. Read a low Ki as tighter binding. Usually EC50 stands for the concentration giving half of the maximal effect.

Experiment [1] deals with T1, Glucocorticoid receptor (Homo sapiens, UniProt P04150).
T1 sequence (P04150 whole entry): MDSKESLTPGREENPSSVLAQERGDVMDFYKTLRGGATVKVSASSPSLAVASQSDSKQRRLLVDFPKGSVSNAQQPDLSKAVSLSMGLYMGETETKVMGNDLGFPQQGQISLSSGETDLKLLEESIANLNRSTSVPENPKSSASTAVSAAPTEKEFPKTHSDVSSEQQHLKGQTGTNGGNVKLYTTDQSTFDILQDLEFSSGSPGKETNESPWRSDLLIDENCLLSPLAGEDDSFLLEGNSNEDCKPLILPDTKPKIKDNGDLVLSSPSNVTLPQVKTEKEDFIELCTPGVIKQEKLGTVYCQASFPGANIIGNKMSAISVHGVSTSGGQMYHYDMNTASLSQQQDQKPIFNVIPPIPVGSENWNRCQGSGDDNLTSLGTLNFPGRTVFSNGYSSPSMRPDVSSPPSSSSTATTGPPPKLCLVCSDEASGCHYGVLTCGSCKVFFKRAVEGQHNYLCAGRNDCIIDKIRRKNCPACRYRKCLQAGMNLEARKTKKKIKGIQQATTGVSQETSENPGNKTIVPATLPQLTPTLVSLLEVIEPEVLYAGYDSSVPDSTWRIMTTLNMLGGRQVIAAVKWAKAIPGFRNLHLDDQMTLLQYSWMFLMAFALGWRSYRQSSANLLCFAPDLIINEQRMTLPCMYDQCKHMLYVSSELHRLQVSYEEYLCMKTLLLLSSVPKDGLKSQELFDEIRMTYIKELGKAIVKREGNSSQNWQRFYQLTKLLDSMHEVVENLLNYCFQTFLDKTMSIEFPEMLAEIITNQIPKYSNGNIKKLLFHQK
The experiment in a line: Displacement of GS-red from glucocorticoid receptor by fluorescence polarization assay. For orientation: Fluorescence polarisation rises when a labelled molecule tumbles more slowly, as on binding a larger partner.

Experiment [2] deals with Blood. The experiment in a line: Antiinflammatory activity in human whole blood assessed as inhibition of IL-1beta-induced IL-8 production after overnight incubation by ELISA relative to Dexamethasone. Format: functional. In a few lines:
(§1)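 Whole blood from two donors per experiment was collected into ACD-A. Compounds were added and the blood was incubated about 20 h at 37 °C under 5% CO2. Blood was then stimulated for 5 h with LPS (final 100 ng/mL, for TNFα) or IL-1β (final 10 ng/mL, for IL-8). Plasma TNFα or IL-8 was measured by ELISA. Efficacy was expressed as % of dexamethasone, and values are means of at least two experiments.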

For experiment [3], the target named is T1, Glucocorticoid receptor. The experiment in a line: Transactivation activity at glucocorticoid receptor alpha human 13D3/Huh7 cells assessed as induction of TAT activity after 4 hrs by spectrophotometry. The format is cell-based, Huh-7.
The target of experiment [4] is T1, Glucocorticoid receptor. The experiment in a line: Transactivation activity at GR-alpha in human NP1 Hela cells assessed as inhibition of GAL4-DBD after 20 hrs by luciferase reporter gene assay. The format is cell-based. Background: Reporter assays use an easily measured gene product as a stand-in for the process of interest.
The subject of experiment [5] is Blood. The experiment in a line: Antiinflammatory activity in human whole blood assessed as inhibition of TNF-alpha-induced IL-8 production after overnight incubation by ELISA relative to dexamethasone. The format is functional. (In general: An ELISA detects its analyte on a solid surface through an enzyme-linked reagent.)
In experiment [6] the test system is Blood. The experiment in a line: Antiinflammatory activity in human whole blood assessed as inhibition of TNF-alpha-induced IL-8 production after overnight incubation by ELISA. Format: functional, tissue-based.
Experiment [7] has as its system Blood. The experiment in a line: Antiinflammatory activity in human whole blood assessed as inhibition of LPS-induced TNFalpha production after overnight incubation by ELISA relative to Dexamethasone. The format is functional. In short, it runs like this:
as §1

Experiment [8] has as its system Blood. The experiment in a line: Antiinflammatory activity in human whole blood assessed as inhibition of LPS-induced TNFalpha production after overnight incubation by ELISA. Format: functional, tissue-based. In short, it runs like this:
as §1

For experiment [9], the target named is T1, Glucocorticoid receptor. The experiment in a line: Transrepression activity at glucocorticoid receptor alpha in phorbol myristate acetate-stimulated human A549 cells assessed as inhibition of AP1 response element by luciferase reporter gene assay. Format: cell-based.
Experiment [10] deals with T1, Glucocorticoid receptor. The experiment in a line: Transactivation activity at GR-alpha in human NP1 Hela cells assessed as induction of GAL4-DBD after 20 hrs by luciferase reporter gene assay. The format is cell-based.
Experiment [11] has as its system Blood. The experiment in a line: Antiinflammatory activity in human whole blood assessed as inhibition of IL-1beta-induced IL-8 production after overnight incubation by ELISA. Format: functional, tissue-based. In a few lines:
as §1

Experiment [12] addresses T1, Glucocorticoid receptor. The experiment in a line: Transrepression activity at glucocorticoid receptor alpha in IL-1beta-stimulated human A549 cells assessed as inhibition of NFkappaB-dependent E-selectin transcription by luciferase reporter gene assay. The format is cell-based.

Each structure is given as a SMILES string. A value given as a limit tells only on which side of the number the result lay.

At Glucocorticoid receptor [1], `CNC(=O)c1ccc(-c2ccc3c(n2)Oc2ccccc2[C@@H]3C(C)(C)C(=O)Nc2nncs2)cc1F` yielded a Ki of 0.00548 µM. Further, the Imax with Blood [2] stood at 35%; in the experiment on Blood [5] it was 15%; in the experiment on Blood [7], 58%. Moreover, the EC50 is over 5 µM on Glucocorticoid receptor [3]; 0.408 µM on Glucocorticoid receptor [4]; over 20 µM in the experiment with Blood [6]; 0.819 µM in the experiment with Blood [8]; 0.0341 µM on Glucocorticoid receptor [9]; over 10 µM at Glucocorticoid receptor [10]. The EC50 with Blood [11] is over 20 µM; at Glucocorticoid receptor [12], 0.157 µM.
Turning to `CC(C)(C(=O)Nc1nncs1)[C@H]1c2ccccc2Oc2nc(-c3ccc(C(=O)N4CCOCC4)c(F)c3)ccc21`, the Ki at Glucocorticoid receptor [1] stood at 0.0027 µM. For the same molecule, the Imax in the experiment with Blood [2] was found to be 92%; in the experiment with Blood [5], 84%; in the experiment with Blood [7], 88%. Further, the EC50 was 0.093 µM at Glucocorticoid receptor [3]; 0.0344 µM at Glucocorticoid receptor [4]; 0.382 µM in the experiment with Blood [6]; 0.469 µM in the experiment on Blood [8]; 0.0117 µM on Glucocorticoid receptor [9]; 0.0789 µM on Glucocorticoid receptor [10]. Moreover, the EC50 worked out at 0.789 µM in the experiment with Blood [11] and 0.0117 µM at Glucocorticoid receptor [12].
In turn, `CC(C)(C(=O)Nc1nncs1)[C@H]1c2ccccc2Oc2nc(-c3ccc(C(=O)N4CCCCC4)c(F)c3)ccc21` had a Ki at Glucocorticoid receptor [1] of 0.00168 µM. Further, the values for the Imax in the experiment on Blood [2], in the experiment on Blood [5] and with Blood [7] were 27%, 45% and 73%, respectively. For the same molecule, the concentration for a half-maximal effect (EC50) at Glucocorticoid receptor [3] is over 5 µM; on Glucocorticoid receptor [4] it was 0.204 µM; in the experiment with Blood [6] it was over 20 µM; in the experiment on Blood [8], 5.47 µM; on Glucocorticoid receptor [9] it was 0.0275 µM; at Glucocorticoid receptor [10], over 10 µM. In addition, the EC50 in the experiment on Blood [11] was 3.19 µM; at Glucocorticoid receptor [12], 0.0256 µM.
In the case of `CC(C)(C(=O)Nc1nncs1)[C@H]1c2ccccc2Oc2nc(-c3ccc(C(=O)N4CCC(F)(F)C4)c(Cl)c3)ccc21`, the Ki on Glucocorticoid receptor [1] was 0.00308 µM. Besides, the values for the Imax with Blood [2], in the experiment on Blood [5] and in the experiment with Blood [7] were 82%, 59% and 85%, respectively. Also, the half-maximal effective concentration (EC50) at Glucocorticoid receptor [3] was 0.329 µM; at Glucocorticoid receptor [4], 0.13 µM; with Blood [6] it was 2.85 µM; in the experiment with Blood [8] it was 0.932 µM; on Glucocorticoid receptor [9], 0.05 µM; on Glucocorticoid receptor [10], 0.165 µM. The EC50 in the experiment with Blood [11] was 5.25 µM; at Glucocorticoid receptor [12], 0.0338 µM.
`CC(C)Oc1ccc(-c2ccc3c(n2)Oc2ccccc2[C@@H]3C(C)(C)C(=O)Nc2nncs2)cc1F` displayed a Ki on Glucocorticoid receptor [1] of 0.0039 µM. Moreover, the Imax is 7% with Blood [2], 12% in the experiment on Blood [5] and 49% in the experiment with Blood [7]. Further, the EC50 is 0.876 µM on Glucocorticoid receptor [3]; 0.162 µM on Glucocorticoid receptor [4]; over 20 µM in the experiment with Blood [6]; over 5 µM in the experiment on Blood [8]; 0.047 µM on Glucocorticoid receptor [9]; 0.496 µM on Glucocorticoid receptor [10]. Further, the EC50 is over 20 µM with Blood [11] and 0.073 µM on Glucocorticoid receptor [12].
With `CC(C)(C(=O)Nc1nncs1)[C@H]1c2ccccc2Oc2nc(-c3ccc(C(=O)N4CCCC4)c(F)c3)ccc21`, the Ki on Glucocorticoid receptor [1] came out at 0.00196 µM. Moreover, the figures for the Imax in the experiment on Blood [2], with Blood [5] and in the experiment on Blood [7] were 86%, 61% and 80%, respectively. Further, the EC50 at Glucocorticoid receptor [3] came to 0.389 µM; at Glucocorticoid receptor [4], 0.205 µM; in the experiment on Blood [6], 1.29 µM; in the experiment with Blood [8] it was 0.886 µM; on Glucocorticoid receptor [9], 0.025 µM; on Glucocorticoid receptor [10], 0.177 µM. For the same molecule, the EC50 came out at 0.238 µM in the experiment on Blood [11] and 0.0292 µM on Glucocorticoid receptor [12].
On Glucocorticoid receptor [1], `CC(C)(C(=O)Nc1nncs1)[C@H]1c2ccccc2Oc2nc(-c3ccc(C(=O)N4CCC(F)(F)C4)c(F)c3)ccc21` displayed a Ki of 0.00253 µM. The Imax in the experiment on Blood [2] is 81%; with Blood [5], 67%; in the experiment on Blood [7], 78%. The EC50 stood at 1.99 µM at Glucocorticoid receptor [3]; 0.0993 µM on Glucocorticoid receptor [4]; 3.07 µM with Blood [6]; 4.02 µM in the experiment with Blood [8]; 0.0379 µM at Glucocorticoid receptor [9]; 0.192 µM at Glucocorticoid receptor [10]. Besides, the EC50 in the experiment with Blood [11] amounted to 2.49 µM; at Glucocorticoid receptor [12] it was 0.0206 µM.
